Screens as filed in PubChem.
NR2E3 ag-1 = agonists of human NR2E3 nuclear receptor. Q9Y5X4. AID 602229. actives 0.35% (n = 360,000). inhibition of corepressor binding, % at 3.98 µM. CHO-S Gal4-NCOR/VP16-NR2E3 two-hybrid, luciferase;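 active means inhibition above the mean of all tested compounds plus 3 SD, cut at about 70% in these data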;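 further: 0% = DMSO with NR2E3 transfected cells and 100% = cells lacking NR2E3 construct; higher means lower luciferase signal from less NR2E3 corepressor binding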
Rev-erbA mod = modulators of human Rev-erb alpha DNA binding | Rev-erbα–FITC-DNA binding, fluorescence polarization, 90 min | activity, % at 10 µM | actives 0.79% (n = 370,000) | AID 1259318;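 active means activity above about 14%, limit read from the data; passing the limit was not always enough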;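 further: 0% = DMSO wells with 35 nM protein and 100% = DMSO wells with 750 nM protein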
VLA-4 inh = inhibition in a human VLA-4 binding assay | P13612 | VLA-4 expressing cells, ligand binding flow cytometry | inhibition, % (about 7 µM as worked out from the volumes in the protocol) | actives 0.2% (n = 330,000); in the data active means inhibition above about 50%
PG9 binder = binds the HIV-1 gp120 antibody PG9; TR-FRET gp120-PG9 antibody binding; inhibition, % at 6.7 µM; actives 0.43% (n = 360,000); AID 624416; in the data active means inhibition above about 8.5%
NR2E3 ag-2 = NR2E3 (human) agonism; inhibition of corepressor binding, % at 4.78 µM; GST-NR2E3/biotin-RetCOR TR-FRET, 1536-well; Q9Y5X4; actives 0.12% (n = 320,000); AID 2300;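 active means percent inhibition above the cutoff of mean plus 3 SD of all tested compounds, set per screening campaign, cut at about 20% in these data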;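 further: 0% = DMSO wells and 100% = biotin wells as full block of FRET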
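Material – GST-tagged NR2E3 plus biotinylated RetCOR corepressor · Quantity – NR2E3 fusion 1.35 nM · Times – 5 h incubation at 4 °C · Medium – pH 7.5 Tris-based buffer · Technique – TR-FRET, Eu(K)-anti-GST donor, streptavidin-D2 acceptor, ex 340, em 617/671 nm · Benchmarks – high control biotin, low control 0.6% DMSO · Format – 1536-well plates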
Rev-erbA confirm = Rev-erb alpha (human) modulation, hit confirmation; shares compounds with Rev-erbA mod; Rev-erb alpha FITC-DNA binding, fluorescence polarization, 90 min; activation, % at 25 µM; actives 61% (n = 3,000); AID 1259319;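 active means activation at or above a set limit, or at least 3 SD above the negative control mean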;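 further: 0% = 35 nM protein with DMSO and 100% = 750 nM protein high control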
RORg DNA counter = counter-screen for Rev-erb alpha modulators: RORgamma DNA binding. shares compounds with Rev-erbA mod. purified RORgamma protein-FITC-DNA binding, fluorescence polarization. IC50, µM. actives 8% (n = 910). AID 1259320;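 active means Compounds whose fitted half-maximal concentration for disrupting protein-DNA binding is below 10 micromolar; the record names Rev-erb in its text, so the target is in doubt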
Active calls of the source: *; i = inactive; . = not tested or not shown. An excerpt weighted towards active compounds, which were near 1.6% of everything screened.

SMILES | NR2E3 ag-1 | Rev-erbA mod | VLA-4 inh | PG9 binder | NR2E3 ag-2 | Rev-erbA confirm | others
N#C/C(=C/C1=C(N2CCOCC2)C(=C/c2ccc(Cl)cc2)/CC1)C(=O)Nc1ccccc1F | 8 | 27* | . | -1 | . | 5
CCCc1nc(SCC(=O)Nc2nccs2)c2ccccc2n1 | 5 | -5 | -1 | 7 | 4 | .
Cn1cc(C(=O)NC2CCCCCC2)c(=O)c2cc(S(=O)(=O)N3CCCC3)ccc21 | -10 | 32* | 9 | 3 | 2 | 18*
CCc1ccccc1N(C)S(=O)(=O)c1ccc2[nH]cc(C(=O)N3CCc4ccccc43)c(=O)c2c1 | 13 | 45* | 25 | 0 | 5 | 27*
CCc1nc2oc3ccc(C)cc3c(=O)c2cc1C(=O)OC | -69 | 30* | 0 | -2 | . | 27*
O=C(C(=O)N1CCC(CNS(=O)(=O)c2cc(C(F)(F)F)cc(C(F)(F)F)c2)CC1)c1cc2ccccc2o1 | . | 14 | . | 1 | . | .
O=C(CSc1nnc2c(n1)[nH]c1ccc(S(=O)(=O)N3CCOCC3)cc12)Nc1ccc(F)c(F)c1 | -1 | 45* | 0 | -1 | -1 | 14
O[C@@H](COc1cccc2ncccc12)CN1CCN(C2c3ccccc3[C@@H]3[C@H](c4ccccc42)C3(F)F)CC1 (stereo partly drawn) | . | -2 | . | . | . | .
CSc1nc(C)c2c(n1)N(c1ccc(C(F)(F)F)cc1)CC2 | -24 | 23* | 3 | -1 | 2 | 1
COc1ccc2c(c1)NC(=O)[C@@]2(CCN1C(=O)c2ccccc2C1=O)c1[nH]c2ccccc2c1CCN1C(=O)c2ccccc2C1=O | . | 2 | . | . | . | .
C#CC1(O)C2C=C(OC)C(=O)C1C(c1ccccc1)C2C (stereo not drawn) | . | 2 | . | . | . | .
Clc1cccc2sc(-c3nnc(-c4ccccc4)o3)c(Cl)c12 | -42 | 38* | 0 | 1 | 1 | 31*
Cc1cc(Br)cn2c(Cc3cccc(F)c3)c(-c3ccc(Cl)cc3)nc12 | 1 | 15 | . | 4 | . | .
Nc1c(CC(=O)O)cccc1C(=O)c1ccccc1 | . | -4 | . | . | . | .
COC(=O)C(Cc1c[nH]c2ccccc12)NC(=O)c1cccc(S(=O)(=O)N2CCCCC2)c1 (stereo not drawn) | 0 | 7 | 31 | 2 | -2 | .
Cc1cc(NC(=O)C(C)Sc2nc(-c3cccs3)nc3ccccc23)no1 (stereo not drawn) | -14 | 42* | . | 5 | . | 13
CSc1nnc(N2C(=O)C(O)=C(C(=O)c3ccco3)C2c2cccc(Cl)c2)s1 (stereo not drawn) | -46 | 31* | -20 | 0 | 10 | 29* | RORg DNA counter=>40
CCCCCCCCCCC[C@@H](C[C@H]1OC(=O)[C@H]1CCCCCC)OC(=O)[C@@H](CC(C)C)NC=O | . | -6 | . | . | . | .
COc1ccc(-c2ccc(-c3noc(C)n3)c(OC)n2)cc1 | -38 | 27* | -2 | -5 | 2 | 7
Cc1cccc(N(C(=O)c2snc(C(N)=O)c2N)C(C(=O)NCC2CCCO2)c2ccc(N(C)C)cc2)c1 (stereo not drawn) | -14 | 46* | -1 | 0 | 1 | 14
CC1(Cc2ccccc2C#N)C(=O)Nc2ccc(OC(F)(F)F)cc21 (stereo not drawn) | -21 | 28* | . | -1 | . | 26*
COC(=O)c1cn(NC(=O)Cc2ccc(OC)c(OC)c2)c(=O)c2ccccc12 | 19 | 12* | 0 | 1 | -1 | 0
N#Cc1cc2c(nc1SCC(N)=O)CCCCC2 | -82 | -2 | 20 | -3 | -3 | .
CSc1nc(N)c(C#N)c(-c2ccc(Cl)cc2)c1C#N | -18 | 60* | 15 | 2 | 2 | 45* | RORg DNA counter=>40
COC(=O)[C@]12C[C@H](CC(=O)N3CCN(C(=O)C4CC4)CC3)C(=O)N(Cc3cccc4ccccc34)C1=C[C@H](C1CCCC1)O[C@@H]2C | . | 0 | . | . | . | .
Clc1ccc(-c2ccnc(-n3cccc3)n2)s1 | 0 | 18* | 7 | 2 | 0 | -1
C=CCc1ccc(OCC(O)CN2CCc3ccccc3C2)c(OC)c1 (stereo not drawn) | -12 | 3 | 3 | -2 | 0 | .
CC1(Cc2ccc3c(c2)OCO3)C(=O)Nc2c(Cl)ccc(Cl)c21 (stereo not drawn) | -14 | 5 | . | 1 | . | .
